Data from ChEMBL document CHEMBL4406880, “Design, synthesis, and bioactivity of dihydropyrimidine derivatives as kinesin spindle protein inhibitors” (Bioorg Med Chem, 2019).

How the values were obtained:
[1] = Inhibition of kinesin (unknown origin) assessed as reduction in ATPase activity using microtubule as substrate measured for 5 to mins; parameters: species or system Homo sapiens
HeLa = test: Antiproliferative activity against human HeLa cells assessed as growth percentage incubated for 72 hrs by XTT assay; type: functional, cell-based
MCF7 = test: Antiproliferative activity against human MCF7 cells assessed as growth percentage incubated for 72 hrs by XTT assay; type: functional, cell-based; details: MCF7, 72 h
[2] = Growth inhibition of human HEK293 cells assessed as cell viability at 1.56 ug incubated for 48 hrs by MTT assay relative to control; type: cell-based; details: read-out: Activity
[3] = Growth inhibition of human HEK293 cells assessed as cell viability at 25 ug incubated for 48 hrs by MTT assay relative to control; type: cell-based; details: read-out: Activity
[4] = Growth inhibition of human HEK293 cells assessed as cell viability at 100 ug incubated for 48 hrs by MTT assay relative to control; type: cell-based; details: read-out: Activity
[5] = Growth inhibition of human HEK293 cells assessed as cell viability at 0.39 ug incubated for 48 hrs by MTT assay relative to control; type: cell-based; details: read-out: Activity
[6] = Growth inhibition of human HEK293 cells assessed as cell viability at 6.25 ug incubated for 48 hrs by MTT assay relative to control; type: cell-based; details: read-out: Activity
SNB-75 [7] = test: Cell cycle arrest in human SNB75 cells assessed as accumulation in G0/G1 phase at 2 uM incubated for 24 hrs by propidium iodide based flow cytometry (reference value: 55.62 %); type: functional
In short: (§1)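 SNB-75 cells were exposed to 2 µM for 24 h at 37 °C, 5% CO2, then washed with PBS and fixed in 70% ethanol on ice for 15 min. They were stained 1 h at room temperature with 50 µg/mL propidium iodide, 0.1 mg/mL RNase A and 0.05% Triton X-100. DNA content was read by flow cytometry to give the % of cells in pre-G1, G0/G1, S and G2/M.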

[8] = molecular target: Kinesin-like protein KIF11 (Homo sapiens, UniProt P52732); test: Inhibition of recombinant human His-tagged Eg5 (1 to 368 residues) assessed as reduction in ATPase activity by […] based assay
MDA-MB-435 [9] = test: Induction of apoptosis in human MDA-MB-435 cells assessed as active caspase 3 level incubated for 2 hrs by ELISA (reference value: 1); type: functional
In short: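 Active caspase-3 was measured by human sandwich ELISA. Samples were incubated on the plate for 2 h at room temperature. This was followed by 1 h with detection antibody, 30 min with anti-rabbit IgG-HRP, and 30 min with chromogen, with all steps at room temperature. Absorbance was read at 450 nm, and levels were read from a standard curve.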

SNB-75 [10] = test: Induction of apoptosis in human SNB75 cells assessed as necrosis at 2 uM incubated for 24 hrs by annexin V FITC and propidium iodide based flow cytometry (reference value: 0.44 %); type: functional
SNB-75 [11] = test: Cell cycle arrest in human SNB75 cells assessed as accumulation in preG1 phase at 2 uM incubated for 24 hrs by propidium iodide based flow cytometry (reference value: 1.85 %); type: functional; in short: as §1
MDA-MB-435 [12] = test: Induction of apoptosis in human MDA-MB-435 cells assessed as active caspase 9 level incubated for 2 hrs by ELISA (reference value: 1); type: functional
In short: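 Caspase-9 was measured by human ELISA on cell lysates, with samples in duplicate. Samples were incubated with detection antibody for 2 h at room temperature. This was followed by 1 h with anti-rabbit IgG-HRP and 10 min with TMB substrate. After a stop solution, absorbance was read at 450 nm.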

SNB-75 [13] = test: Cell cycle arrest in human SNB75 cells assessed as accumulation in G2/M phase at 2 uM incubated for 24 hrs by propidium iodide based flow cytometry (reference value: 10.46 %); type: functional; in short: as §1
SNB-75 [14] = test: Cell cycle arrest in human SNB75 cells assessed as accumulation in S phase at 2 uM incubated for 24 hrs by propidium iodide based flow cytometry (reference value: 33.92 %); type: functional; in short: as §1
SNB-75 [15] = test: Induction of apoptosis in human SNB75 cells assessed as late apoptotic cells at 2 uM incubated for 24 hrs by annexin V FITC and propidium iodide based flow cytometry (reference value: 0.59 %); type: functional
SNB-75 [16] = test: Induction of apoptosis in human SNB75 cells assessed as early apoptotic cells at 2 uM incubated for 24 hrs by annexin V FITC and propidium iodide based flow cytometry (reference value: 0.82 %); type: functional

Kinesin-like protein KIF11, sequence (P52732 whole entry, the tested form may be a part): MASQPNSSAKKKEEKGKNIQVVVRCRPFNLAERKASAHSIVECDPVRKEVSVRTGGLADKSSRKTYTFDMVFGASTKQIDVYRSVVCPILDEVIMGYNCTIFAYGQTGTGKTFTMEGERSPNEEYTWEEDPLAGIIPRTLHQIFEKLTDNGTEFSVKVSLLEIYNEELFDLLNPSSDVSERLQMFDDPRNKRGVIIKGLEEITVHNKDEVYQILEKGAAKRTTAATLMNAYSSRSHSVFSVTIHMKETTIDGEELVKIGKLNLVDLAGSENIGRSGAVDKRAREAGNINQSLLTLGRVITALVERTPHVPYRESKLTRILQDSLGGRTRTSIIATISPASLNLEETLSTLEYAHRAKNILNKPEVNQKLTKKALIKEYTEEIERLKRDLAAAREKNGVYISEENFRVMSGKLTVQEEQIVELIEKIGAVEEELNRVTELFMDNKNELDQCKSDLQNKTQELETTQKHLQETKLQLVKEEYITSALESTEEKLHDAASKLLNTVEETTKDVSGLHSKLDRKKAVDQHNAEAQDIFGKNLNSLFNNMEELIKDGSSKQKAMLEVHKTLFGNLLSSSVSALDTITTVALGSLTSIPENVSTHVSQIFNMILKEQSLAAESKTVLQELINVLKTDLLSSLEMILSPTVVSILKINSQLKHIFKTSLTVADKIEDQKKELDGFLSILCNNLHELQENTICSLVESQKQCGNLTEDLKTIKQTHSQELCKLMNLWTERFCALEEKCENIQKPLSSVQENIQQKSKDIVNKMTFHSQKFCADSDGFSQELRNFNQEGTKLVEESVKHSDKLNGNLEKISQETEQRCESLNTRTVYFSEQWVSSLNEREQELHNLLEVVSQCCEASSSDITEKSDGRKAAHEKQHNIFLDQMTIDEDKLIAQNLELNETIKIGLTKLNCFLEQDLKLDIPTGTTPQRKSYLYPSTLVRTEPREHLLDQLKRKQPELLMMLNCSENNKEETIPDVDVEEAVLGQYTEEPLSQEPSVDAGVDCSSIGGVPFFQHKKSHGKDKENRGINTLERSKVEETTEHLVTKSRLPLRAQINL

## CC1=C(C(=O)c2ccccc2)C(c2cccc(O)c2)NC(=S)N1C (centres undefined)
[1]
  IC50: 0.1 µM

## CC1=C(C(=O)OCc2ccccc2)C(c2ccco2)NC(=O)N1 (centres undefined)
HeLa
  IC50: 40 µM
MCF7
  IC50: 55 µM

## COc1cccc2c1C(=O)c1c(O)c3c(c(O)c1C2=O)C[C@@](O)(C(=O)CO)C[C@@H]3O[C@H]1C[C@H](N)[C@H](O)[C@H](C)O1 [DOXORUBICIN]
[2]
  viability at 48 h, 1.56 ug: 64.7%
[3]
  viability at 48 h, 25 ug: 43.6%
[4]
  viability at 48 h, 100 ug: 33.8%
[5]
  viability at 48 h, 0.39 ug: 75.1%
[6]
  viability at 48 h, 6.25 ug: 55.2%

## CCOC(=O)C1=C(C)NC(=S)NC1c1cccc(O)c1 (centres undefined) [MONASTROL]
SNB-75 [7]
  Activity: 29.56%
[8]
  IC50: 20 µM
[1]
  IC50: 20 µM
MDA-MB-435 [9]
  fold change (FC): 6.9
SNB-75 [10]
  Activity: 2.32%
SNB-75 [11]
  Activity: 22.58%
MDA-MB-435 [12]
  fold change (FC): 11.92
SNB-75 [13]
  Activity: 41.26%
SNB-75 [14]
  Activity: 29.18%
SNB-75 [15]
  Activity: 15.54%
SNB-75 [16]
  Activity: 4.72%
